The test system of data set [1] is Mus musculus. Put plainly: Anti-pruritus activity in ICR mouse with histamine-induced itching assessed as reduction of scratching bouts at 10 mg/kg, po administered 30 mins prior to histamine challenge and measured upto 20 mins. The data set is classed as functional. Also on record: scale not given: the % may be the effect or the level left. As to conditions: time 50 min. The gist of the method:
(§1)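 Female ICR mice (n=8-10 per group), back skin clipped 24 h before. Oral dose in 20% hydroxypropyl-β-cyclodextrin given 30 min before intradermal pruritogen in saline: histamine 300 nmol, substance P 100 nmol or C48/80 100 µg. Scratching bouts counted from video for 20 min after injection. Mean ± S.E.M., Student's t-test.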

A short description of data set [2]: Cmax in ICR mouse at 2 mg/kg, po measured upto 24 hrs by LC-MS/MS analysis. The following applies: in vivo. The data set is classed as ADME, organism-based. More on the design: route oral, dose 2 mg/kg, time <=24. The gist of the method:
(§2)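 Female ICR mice, n=3 per group, given test compound orally. Blood sampled at 0.5, 1, 2, 4, 7 and 24 h post dose; plasma levels quantified by LC-MS/MS. Parameters from non-compartmental analysis.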

A short description of data set [3]: Protein binding in human plasma. The data set is classed as ADME, cell-free. The following applies: read-out: PPB (converted).
Data set [4] concerns Mus musculus. Description: Anti-pruritus activity in ICR mouse with histamine-induced itching assessed as reduction of scratching bouts administered orally 30 mins prior to histamine challenge and measured upto 20 mins. As to conditions: dose 2-50 mg/kg, time 50.0 min. The data set is classed as functional, organism-based.
Data set [5] is described as follows: Cmax in ICR mouse at 10 mg/kg, po measured upto 24 hrs by LC-MS/MS analysis. The data set is classed as ADME, organism-based. More on the design: route oral, dose 10 mg/kg, time <=24. The following applies: in vivo. The method in brief:
as §2

Data set [6] is described as follows: Tmax in ICR mouse at 50 mg/kg, po measured upto 24 hrs by LC-MS/MS analysis. The data set is classed as ADME, organism-based. As to conditions: in vivo. The gist of the method:
as §2

The test system of data set [7] is Mus musculus. Description: Antiinflammatory activity in oxazolone-induced Balb/c mouse model of atopic dermatitis assessed as reduction of epidermal thicken in skin lesions at 50 mg/kg, po BID administered 30 mins prior to oxazolone challenge for 3 weeks by hematoxylin and eosin staining based histopathological analysis. The data set is classed as functional, organism-based. The method in brief:
(§3)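 Female BALB/c mice (n=8), abdomen shaved. Sensitized on day 0 with topical 1% oxazolone (50 µL) in acetone/corn oil 4:1. From day 7, right ear challenged with 0.2% oxazolone (25 µL) 3 times weekly; left ear got vehicle. Oral dosing twice daily, 30 min before challenge, for 3 weeks. Scratching counted for 1 h after challenge on day 25. Ear thickness measured; ear fixed in 4% paraformaldehyde, 3 µm paraffin sections stained with H&E for epidermal thickness. Mean ± S.E.M., t-test.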

Data set [8] is described as follows: Tmax in ICR mouse at 10 mg/kg, po measured upto 24 hrs by LC-MS/MS analysis. The data set is classed as ADME, organism-based. As to conditions: in vivo. The gist of the method: as §2
In data set [9] the target is Histamine H1 receptor (Homo sapiens) (UniProt P35367). Description: Displacement of [3H]pyrilamine from recombinant human histamine H1 receptor after 60 mins by scintillation counting analysis.
In data set [10] the test system is Mus musculus. Description: Antiinflammatory activity in oxazolone-induced Balb/c mouse model of atopic dermatitis assessed as reduction of hyperplasia at 50 mg/kg, po BID administered 30 mins prior to oxazolone challenge for 3 weeks by hematoxylin and eosin staining based histopathological analysis. The data set is classed as functional, organism-based.
Data set [11] deals with Mus musculus. Put plainly: Antiinflammatory activity in oxazolone-induced Balb/c mouse model of atopic dermatitis assessed as reduction of ear thickness at 50 mg/kg, po BID administered 30 mins prior to oxazolone challenge for 3 weeks and measured on day 27. The data set is classed as functional, organism-based. The method in brief:
as §3

A short description of data set [12]: Cmax in ICR mouse at 50 mg/kg, po measured upto 24 hrs by LC-MS/MS analysis. More on the design: route oral, dose 50 mg/kg, time <=24. The data set is classed as ADME, organism-based. The following applies: in vivo. The method in brief:
as §2

For data set [13], the target named is Histamine H2 receptor (Homo sapiens) (UniProt P25021). Description: Displacement of [125I]-aminopotentidine from recombinant human histamine H2 receptor after 120 mins by radiometric scintillation counting analysis. On the technique in general: Loss of bound radioactivity is the signal in a displacement assay; it reports binding, not function.
The next data set addresses T1, Histamine H4 receptor (Mus musculus, UniProt Q91ZY2).
T1 sequence (Q91ZY2 whole entry): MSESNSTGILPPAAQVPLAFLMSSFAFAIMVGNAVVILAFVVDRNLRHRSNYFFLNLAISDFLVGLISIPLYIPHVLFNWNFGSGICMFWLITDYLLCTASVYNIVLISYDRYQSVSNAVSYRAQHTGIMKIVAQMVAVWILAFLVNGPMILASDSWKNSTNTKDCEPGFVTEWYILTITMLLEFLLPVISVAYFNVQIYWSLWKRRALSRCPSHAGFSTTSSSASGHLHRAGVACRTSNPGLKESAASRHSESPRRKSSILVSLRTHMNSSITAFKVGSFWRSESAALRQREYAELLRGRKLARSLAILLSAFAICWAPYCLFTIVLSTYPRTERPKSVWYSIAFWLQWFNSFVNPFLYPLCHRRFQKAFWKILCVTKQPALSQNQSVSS
Description: Displacement of [3H]-histamine from recombinant mouse histamine H4 receptor expressed in CHO-K1 cell membranes measured after 30 mins by microbeta scintillation counting method. More on the design: species or system Cell membrane. The gist of the method: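 Competitive binding on CHO-K1 membranes expressing human H3R ([3H]Nα-methylhistamine) or mouse H4R ([3H]histamine). Run in 50 mM Tris-HCl pH 7.4 for 30 min at 27 °C, then filtered onto 0.5% PEI-treated glass fiber and washed three times with ice-cold buffer. Bound radioactivity read by liquid scintillation counting.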

Data set [14] can be described thus: AUC (all) in ICR mouse at 50 mg/kg, po measured upto 24 hrs by LC-MS/MS analysis. More on the design: route oral, dose 50 mg/kg, time <=24. As to conditions: in vivo. The data set is classed as ADME, organism-based. The gist of the method: as §2
A further data set deals with Histamine H3 receptor (Homo sapiens, UniProt Q9Y5N1). Put plainly: Displacement of [3H]-N-alpha-methylhistamine from recombinant human histamine H3 receptor after 60 mins by radiometric scintillation counting analysis.
For data set [15], the system named is Mus musculus. Description: Anti-pruritus activity in ICR mouse with substance P-induced itching assessed as reduction of scratching bouts at 50 mg/kg, po administered 30 mins prior to […] and measured upto 20 mins. As to conditions: time 50.0 min. The data set is classed as functional, organism-based. The method in brief:
as §1

What is called Cmax is the maximum level reached in the sampled fluid or tissue. A word on the Tmax: it is the time at which the peak concentration occurs. By IC50 is commonly meant the midpoint of a concentration-inhibition curve. Broadly, the AUC is concentration integrated over time.

Activity calls are given as the source filed them. The rule behind the calls is not given here. Some results are limits rather than exact numbers.

Chain of Histamine H3 receptor (Q9Y5N1 whole entry): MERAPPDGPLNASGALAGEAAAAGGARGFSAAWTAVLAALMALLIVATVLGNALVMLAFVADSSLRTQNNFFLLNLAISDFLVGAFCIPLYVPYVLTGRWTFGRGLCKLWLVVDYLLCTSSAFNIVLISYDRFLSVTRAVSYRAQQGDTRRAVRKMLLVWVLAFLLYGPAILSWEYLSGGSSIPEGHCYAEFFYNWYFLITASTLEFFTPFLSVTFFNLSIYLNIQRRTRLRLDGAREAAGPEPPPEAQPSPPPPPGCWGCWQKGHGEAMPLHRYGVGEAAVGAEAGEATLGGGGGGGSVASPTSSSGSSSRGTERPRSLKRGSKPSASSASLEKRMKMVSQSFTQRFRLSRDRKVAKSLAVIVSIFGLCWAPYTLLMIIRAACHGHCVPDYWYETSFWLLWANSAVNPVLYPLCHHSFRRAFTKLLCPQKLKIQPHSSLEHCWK
Chain of Histamine H2 receptor (Homo sapiens) (P25021 whole entry): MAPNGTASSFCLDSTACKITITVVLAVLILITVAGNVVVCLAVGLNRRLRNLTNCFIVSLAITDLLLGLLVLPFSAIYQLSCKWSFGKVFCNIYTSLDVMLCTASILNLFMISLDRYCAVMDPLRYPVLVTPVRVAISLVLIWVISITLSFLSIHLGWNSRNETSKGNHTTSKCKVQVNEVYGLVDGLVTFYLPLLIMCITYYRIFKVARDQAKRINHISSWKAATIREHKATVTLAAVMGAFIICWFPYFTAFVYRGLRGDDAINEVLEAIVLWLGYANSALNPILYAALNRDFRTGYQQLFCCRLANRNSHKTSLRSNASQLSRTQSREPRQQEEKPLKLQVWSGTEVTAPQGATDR
Chain of Histamine H1 receptor (Homo sapiens) (P35367 whole entry): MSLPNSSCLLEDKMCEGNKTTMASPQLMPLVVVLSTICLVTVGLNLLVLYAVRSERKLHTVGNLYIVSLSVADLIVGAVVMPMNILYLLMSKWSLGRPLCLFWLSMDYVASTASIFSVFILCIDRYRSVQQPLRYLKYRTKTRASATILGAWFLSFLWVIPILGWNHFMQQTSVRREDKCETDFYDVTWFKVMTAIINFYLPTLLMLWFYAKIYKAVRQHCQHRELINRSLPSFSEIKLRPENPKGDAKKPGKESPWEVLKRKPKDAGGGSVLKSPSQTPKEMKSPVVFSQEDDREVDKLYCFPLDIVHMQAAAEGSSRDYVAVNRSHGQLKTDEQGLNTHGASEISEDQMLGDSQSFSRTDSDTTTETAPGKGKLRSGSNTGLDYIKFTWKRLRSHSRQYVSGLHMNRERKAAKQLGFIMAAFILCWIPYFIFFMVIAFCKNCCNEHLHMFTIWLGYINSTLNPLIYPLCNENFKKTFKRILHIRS

Turning to `CNC1CN(c2nc3ncc(Br)cc3n3nnnc23)C1`, the Activity result in the data set with Mus musculus [1] is “<=50%”; in the data set on Mus musculus [4], “Dose-dependent effect”. For the same compound, the values for the highest concentration (Cmax) in data set [2], in [5] and in data set [12] were 0.18 µg/mL, 1.82 µg/mL and 7.69 µg/mL, respectively. Moreover, the fraction unbound in data set [3] was 0.265. The time of peak concentration (Tmax) in [6] and in [8] was 30 min throughout. The result in the data set on Mus musculus [7], in the data set with Mus musculus [10], in the data set with Mus musculus [11] and with Mus musculus [15] was Active. Besides, the outcome (in data set [9]; in data set [13]; on Histamine H3 receptor) was inactive. The IC50 at Histamine H4 receptor turned out to be 0.29 µM. The area under the curve (AUC) at 24 h in data set [14] worked out at 62.6 µg·h/mL.

The values are drawn from ChEMBL document CHEMBL4765239, “Discovery of a Novel Highly Selective Histamine H4 Receptor Antagonist for the Treatment of Atopic Dermatitis” (J Med Chem, 2018).
